system: not listed separately; experiment: Solubility at pH 7.4; format: physicochemical; conditions: buffer

Solubility | Structure (SMILES)
< 0.01 µg/mL | CCOC(=O)N1c2ccc(C(F)(F)F)cc2N(C(c2cc(C(F)(F)F)cc(C(F)(F)F)c2)c2nnn(C)n2)C[C@H]1CC (stereo in doubt; (D2)-55d)

system: not listed separately; experiment: Half life in rat at 2 mg/kg, iv; format: ADME, organism-based; parameters: dose 2 mg/kg, route intravenous; conditions: in vivo

half-life | Structure (SMILES)
2.4 h | CCOC(=O)N1c2ccc(C(F)(F)F)cc2N(C(c2cc(C(F)(F)F)cc(C(F)(F)F)c2)c2nnn(C)n2)C[C@H]1CC (stereo in doubt; (D2)-55d)

system: not listed separately; experiment: Volume of distribution in rat at 2 mg/kg, iv; format: ADME, organism-based; parameters: dose 2 mg/kg, route intravenous; conditions: in vivo

Vd | Structure (SMILES)
2.6 L/kg | CCOC(=O)N1c2ccc(C(F)(F)F)cc2N(C(c2cc(C(F)(F)F)cc(C(F)(F)F)c2)c2nnn(C)n2)C[C@H]1CC (stereo in doubt; (D2)-55d)

system: not listed separately; experiment: Clearance in rat at 2 mg/kg, iv; format: ADME, organism-based; parameters: dose 2 mg/kg, route intravenous; conditions: in vivo

clearance | Structure (SMILES)
13 mL/min/kg | CCOC(=O)N1c2ccc(C(F)(F)F)cc2N(C(c2cc(C(F)(F)F)cc(C(F)(F)F)c2)c2nnn(C)n2)C[C@H]1CC (stereo in doubt; (D2)-55d)

biological target: T1, Cholesteryl ester transfer protein (Homo sapiens, UniProt P11597); experiment: Inhibition of CETP in human plasma; format: cell-free; conditions: not given
T1 sequence (P11597 whole entry): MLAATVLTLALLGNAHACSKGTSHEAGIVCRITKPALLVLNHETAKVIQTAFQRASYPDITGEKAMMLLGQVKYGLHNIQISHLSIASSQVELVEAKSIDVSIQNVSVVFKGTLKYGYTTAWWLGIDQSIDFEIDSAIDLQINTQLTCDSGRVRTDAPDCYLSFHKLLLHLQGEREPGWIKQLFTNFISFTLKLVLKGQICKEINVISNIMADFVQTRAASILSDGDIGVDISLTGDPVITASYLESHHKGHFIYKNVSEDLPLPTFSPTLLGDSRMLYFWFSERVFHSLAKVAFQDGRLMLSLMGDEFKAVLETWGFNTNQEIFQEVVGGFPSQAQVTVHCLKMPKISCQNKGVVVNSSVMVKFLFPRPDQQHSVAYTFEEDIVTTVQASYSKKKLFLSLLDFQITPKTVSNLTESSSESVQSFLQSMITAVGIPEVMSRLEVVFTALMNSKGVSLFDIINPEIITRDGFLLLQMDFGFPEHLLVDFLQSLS
Procedure, shortened: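 Radiometric transfer of ³H-cholesteryl ester from HDL to LDL, with human plasma supplying both CETP and LDL. Inhibitor, plasma and ³H-CE-HDL (diluted to 50 cholesterol) were incubated in 4% (v/v) final DMSO for 6 h at 37 °C. The reaction was stopped with 10 U heparin in 0.3 M MnCl₂ (final) to precipitate LDL, then spun at 1000g and supernatant (2/3 of assay volume) removed. IC50 reported.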

Structure (SMILES) | IC50
CCC1CN(C(c2cc(C(F)(F)F)cc(C(F)(F)F)c2)c2nnn(C)n2)c2cc(C(F)(F)F)ccc2N1C(=O)N1CCCC1 (stereo unspecified) | 100 µM
CCC1CN(C(c2cc(C(F)(F)F)cc(C(F)(F)F)c2)c2nnn(C)n2)c2cc(C(F)(F)F)ccc2N1CC1CCCC1 (stereo unspecified) | 0.854 µM
CCOC(=O)N1c2ccc(Br)cc2N(C(C(=O)OC)c2cc(C(F)(F)F)cc(C(F)(F)F)c2)CC1CC (stereo unspecified) | 1.9 µM
CCCCC(CC)COC(=O)N1c2ccc(C(F)(F)F)cc2N(C(c2cc(C(F)(F)F)cc(C(F)(F)F)c2)c2nnn(C)n2)CC1CC (stereo unspecified) | 62.6 µM
CCOC(=O)N1c2ccc(C(F)(F)F)cc2N(C(c2cc(C(F)(F)F)cc(C(F)(F)F)c2)c2nnn(CC(=O)OC(C)(C)C)n2)CC1CC (stereo unspecified) | 14.6 µM
CCOC(=O)N1c2ccc(C(F)(F)F)cc2N(C(c2cc(C(F)(F)F)cc(C(F)(F)F)c2)c2nnn(CC3CC3)n2)CC1CC (stereo unspecified) | 4.55 µM
CCC1CN(C(c2cc(C(F)(F)F)cc(C(F)(F)F)c2)c2nnn(C)n2)c2cc(C(F)(F)F)ccc2N1C(=O)OCc1ccccc1 (stereo unspecified) | 4.4 µM
CCC1CN(C(c2cc(C(F)(F)F)cc(C(F)(F)F)c2)c2nnn(C)n2)c2cc(C(F)(F)F)ccc2N1C(=O)N1CCOCC1 (stereo unspecified) | 36.9 µM
CCOC(=O)N1c2ccc(C(F)(F)F)cc2N(C(c2cc(C(F)(F)F)cc(C(F)(F)F)c2)c2nnn(CCC(=O)OC)n2)CC1CC (stereo unspecified) | 4.42 µM
CCC1CN(C(c2cc(C(F)(F)F)cc(C(F)(F)F)c2)c2nnn(C)n2)c2cc(C(F)(F)F)ccc2N1C[C@H]1CC[C@H](CC(=O)O)CC1 (stereo partly specified) | 2.91 µM
CCOC(=O)N1c2ccccc2N(C(Cc2ccccc2)C(=O)OC)CC1CC (stereo in doubt; (D1)-9a) | > 100 µM
CCOC(=O)N1c2ccccc2N(C(Cc2cc(C(F)(F)F)cc(C(F)(F)F)c2)C(=O)OC)CC1CC (stereo in doubt; (D1)-10a) | > 100 µM
CCOC(=O)N1c2ccccc2N(C(C(=O)OC)c2cc(C(F)(F)F)cc(C(F)(F)F)c2)CC1CC (stereo in doubt; (D1)-16a) | 5 µM
CCOC(=O)N1c2cc(Cl)c(Cl)cc2N(C(C(=O)OC)c2cc(C(F)(F)F)cc(C(F)(F)F)c2)CC1CC (stereo in doubt; (D1)-18a) | 92.5 µM
CCOC(=O)N1c2ccc(C(F)(F)F)cc2N(C(C(=O)OC)c2cc(C(F)(F)F)cc(C(F)(F)F)c2)CC1CC (stereo in doubt; (D1)-22a) | 0.5 µM
CCC1CN(C(c2cc(C(F)(F)F)cc(C(F)(F)F)c2)c2nnn(C)n2)c2cc(C(F)(F)F)ccc2N1C(=O)NCCO (stereo in doubt; (D1)-33a) | 100 µM
CCC1CN(C(c2cc(C(F)(F)F)cc(C(F)(F)F)c2)c2nnn(C)n2)c2cc(C(F)(F)F)ccc2N1CC1CCCCC1 (stereo in doubt; (D1)-39a) | 1.3 µM
CCOC(=O)N1c2ccccc2N(C(Cc2ccccc2)C(=O)OC)CC1CC (stereo in doubt; (D2)-9b) | > 100 µM
CCOC(=O)N1c2ccccc2N(C(Cc2cc(C(F)(F)F)cc(C(F)(F)F)c2)C(=O)OC)CC1CC (stereo in doubt; (D2)-10b) | > 100 µM
CCOC(=O)N1c2ccccc2N(C(C(=O)OC)c2cc(C(F)(F)F)cc(C(F)(F)F)c2)CC1CC (stereo in doubt; (D2)-16b) | 8.6 µM
CCOC(=O)N1c2cc(Cl)c(Cl)cc2N(C(C(=O)OC)c2cc(C(F)(F)F)cc(C(F)(F)F)c2)CC1CC (stereo in doubt; (D2)-18b) | 93.4 µM
CCOC(=O)N1c2ccc(C(F)(F)F)cc2N(C(C(=O)OC)c2cc(C(F)(F)F)cc(C(F)(F)F)c2)CC1CC (stereo in doubt; (D2)-22b) | 0.56 µM
CCC1CN(C(c2cc(C(F)(F)F)cc(C(F)(F)F)c2)c2nnn(C)n2)c2cc(C(F)(F)F)ccc2N1C(=O)NCCO (stereo in doubt; (D2)-33b) | 4.57 µM
CCC1CN(C(c2cc(C(F)(F)F)cc(C(F)(F)F)c2)c2nnn(C)n2)c2cc(C(F)(F)F)ccc2N1CC1CCCCC1 (stereo in doubt; (D2)-39b) | 5.7 µM

Second part, the compound after the results:

IC50 | Structure (SMILES)
1.11 µM | CCCCOC(=O)N1c2ccc(C(F)(F)F)cc2N(C(c2cc(C(F)(F)F)cc(C(F)(F)F)c2)c2nnn(C)n2)CC1CC (stereo unspecified)
54.6 µM | CCOC(=O)N1c2ccc(C(F)(F)F)cc2N(C(c2cc(C(F)(F)F)cc(C(F)(F)F)c2)c2nnn(CC(=O)O)n2)CC1CC (stereo unspecified)
46.4 µM | CCNC(=O)N1c2ccc(C(F)(F)F)cc2N(C(c2cc(C(F)(F)F)cc(C(F)(F)F)c2)c2nnn(C)n2)CC1CC (stereo unspecified)
100 µM | CCC1CN(C(c2cc(C(F)(F)F)cc(C(F)(F)F)c2)c2nnn(C)n2)c2cc(C(F)(F)F)ccc2N1C(=O)N(C)C (stereo unspecified)
0.232 µM | CCC1CN(C(c2cc(C(F)(F)F)cc(C(F)(F)F)c2)c2nnn(C)n2)c2cc(C(F)(F)F)ccc2N1C(=O)OCC(C)C (stereo unspecified)
7.81 µM | CCOC(=O)N1c2ccc(C(F)(F)F)cc2N(C(c2cc(C(F)(F)F)cc(C(F)(F)F)c2)c2nnn(CCN(C)C)n2)CC1CC (stereo unspecified)
3.42 µM | CCOC(=O)N1c2ccc(C(F)(F)F)cc2N(C(c2cc(C(F)(F)F)cc(C(F)(F)F)c2)c2nnn(CCC#N)n2)CC1CC (stereo unspecified)
32.5 µM | CCOC(=O)N1c2ccc(C(F)(F)F)cc2N(C(c2cc(C(F)(F)F)cc(C(F)(F)F)c2)c2nnn(CC(=O)OC)n2)CC1CC (stereo unspecified)
0.87 µM | CCOC(=O)N1c2ccc(C(F)(F)F)cc2N(C(c2cc(C(F)(F)F)cc(C(F)(F)F)c2)c2nnn(C)n2)CC1CC (stereo in doubt; (D1)-28a)
2.26 µM | CCOC(=O)N1c2ccc(C(F)(F)F)cc2N(C(c2cc(C(F)(F)F)cc(C(F)(F)F)c2)c2nnn(CCO)n2)CC1CC (stereo in doubt; (D1)-46a)
5.22 µM | CCOC(=O)N1c2ccc(C(F)(F)F)cc2N(C(c2cc(C(F)(F)F)cc(C(F)(F)F)c2)c2nnn(CC(N)=O)n2)CC1CC (stereo in doubt; (D1)-50a)
0.44 µM | CCOC(=O)N1c2ccc(C(F)(F)F)cc2N(C(c2cc(C(F)(F)F)cc(C(F)(F)F)c2)c2nnn(C)n2)C[C@H]1CC (stereo in doubt; (D1)-55a)
47.5 µM | CCOC(=O)N1c2ccc(C(F)(F)F)cc2N(C(c2cc(C(F)(F)F)cc(C(F)(F)F)c2)c2nnn(C)n2)C[C@@H]1CC (stereo in doubt; (D1)-55b)
0.23 µM | CCOC(=O)N1c2ccc(C(F)(F)F)cc2N(C(c2cc(C(F)(F)F)cc(C(F)(F)F)c2)c2nnn(C)n2)CC1CC (stereo in doubt; (D2)-28b)
2.22 µM | CCOC(=O)N1c2ccc(C(F)(F)F)cc2N(C(c2cc(C(F)(F)F)cc(C(F)(F)F)c2)c2nnn(CCO)n2)CC1CC (stereo in doubt; (D2)-46b)
100 µM | CCOC(=O)N1c2ccc(C(F)(F)F)cc2N(C(c2cc(C(F)(F)F)cc(C(F)(F)F)c2)c2nnn(CC(N)=O)n2)CC1CC (stereo in doubt; (D2)-50b)
1.5 µM | CCOC(=O)N1c2ccc(C(F)(F)F)cc2N(C(c2cc(C(F)(F)F)cc(C(F)(F)F)c2)c2nnn(C)n2)C[C@@H]1CC (stereo in doubt; (D2)-55c)
0.143 µM | CCOC(=O)N1c2ccc(C(F)(F)F)cc2N(C(c2cc(C(F)(F)F)cc(C(F)(F)F)c2)c2nnn(C)n2)C[C@H]1CC (stereo in doubt; (D2)-55d)

Source: ChEMBL document CHEMBL1139176, “Tetrazole and ester substituted tetrahydoquinoxalines as potent cholesteryl ester transfer protein inhibitors” (Bioorg Med Chem Lett, 2007)
